The results in this text go back to ChEMBL document CHEMBL4364350, “Use of a fluorescence assay to determine relative affinities of semisynthetic aminoglycosides to small RNAs representing bacterial and mitochondrial A sites” (Bioorg Med Chem, 2019).

Values after ≈ are worked out from the molar mass of the structure shown.

Series [1] in a line: Binding affinity to 5'-fluorescein-tagged Escherichia coli ribosomal A site wt-bac duplex RNA incubated for 2 mins by fluorescence spectrophotometric analysis. The method in brief: (§1)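 The 5'-fluorescein-labelled strand was set to 1 μM in binding buffer (10 mM HEPES pH 7.4, 150 mM NaCl, 3 mM Na2EDTA). The complementary strand was annealed at 95 °C for 1 min, then cooled slowly overnight. Aminoglycoside was added in 12–15 aliquots of 2 μL, each followed by 2 min incubation. Excitation 490 nm; 520 nm emission was volume-corrected. Fraction bound was fitted to a quadratic equation for apparent Kd, from three independent trials.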

Series [2] is described as follows: Binding affinity to 5'-fluorescein-tagged human mitochondrial ribosomal A site wt-duplex RNA incubated for 2 mins by fluorescence spectrophotometric analysis. A digest of the protocol:
as §1

Series [3] can be described thus: Binding affinity to 5'-fluorescein-tagged human mitochondrial ribosome A site mutant duplex RNA incubated for 2 mins by fluorescence spectrophotometry analysis. The method in brief: as §1
The target in series [4] is Bacterial 70S ribosome. As to the kind of experiment: Anti-ribosomal activity against bacterial 70S hybrid ribosomes assessed as inhibition of cell-free translation incubated for 35 mins by dual luciferase reporter assay. It counts as subcellular, Bacteria. Background: A reporter such as luciferase makes a cellular process visible.
For series [5], the system named is Escherichia coli. As to the kind of experiment: Antibacterial activity against Escherichia coli AG001 incubated for overnight by broth microdilution assay. Type of series: functional. (In general: Broth dilution looks for growth in wells or tubes with falling amounts of substance.)
Series [6] in a line: Anti-ribosomal activity against human-bacterial hybrid ribosome containing human mitochondrial ribosome A site harboring A1555G mutant 12s rRNA assessed as inhibition of cell-free translation by dual luciferase reporter assay.
The nature of series [7]: Anti-ribosomal activity against human-bacterial hybrid ribosome containing human mitochondrial ribosome A site harboring wild type 12s rRNA assessed as inhibition of cell-free translation by dual luciferase reporter assay.
A short description of series [8]: Selectivity ratio of IC50 for anti-ribosomal activity against human-bacterial hybrid ribosome containing human mitochondrial ribosome A site harboring wild type 12s rRNA to IC50 for anti-ribosomal activity against bacterial 70S hybrid ribosomes.
Series [9] deals with human mitochondrial ribosomal A site (wild type) RNA. In words: Selectivity ratio of Kd for 5'-fluorescein-tagged human mitochondrial ribosomal A site wt-duplex RNA to Kd for 5'-fluorescein-tagged Escherichia coli ribosomal A site wt-bac duplex RNA. It counts as toxicity.
Series [10] is described as follows: Selectivity ratio of IC50 for anti-ribosomal activity against human-bacterial hybrid ribosome containing human mitochondrial ribosome A site harboring A1555G mutant 12s rRNA to IC50 for anti-ribosomal activity against bacterial 70S hybrid ribosomes.
The test system of series [11] is human mitochondrial ribosome A site (mutant) RNA. In words: Selectivity ratio of Kd for 5'-fluorescein-tagged human mitochondrial ribosome A site mutant duplex RNA to Kd for 5'-fluorescein-tagged Escherichia coli ribosomal A site wt-bac duplex RNA. Type of series: toxicity.
Series [12] concerns Escherichia coli. In words: Potency index, ratio of paromomycin Kd to compound Kd for 5'-fluorescein-tagged Escherichia coli ribosomal A site wt-bac duplex RNA incubated for 2 mins by fluorescence spectrophotometric analysis.
Series [13] concerns Escherichia coli. In words: Binding affinity to 5'-fluorescein-tagged Escherichia coli ribosomal A site wt-bac duplex RNA assessed as conformational change in RNA by measuring decrease in fluorescence intensity incubated for 2 mins by fluorescence spectrophotometric analysis. The method in brief:
as §1

A short description of series [14]: Binding affinity to 5'-fluorescein-tagged bacterial ribosomal A site 27-nucleotide hairpin RNA construct by fluorescence analysis. Also on record: species or system Bacteria.

`CCC[C@H]1[C@H](O)[C@@H](N)[C@@H](O[C@H]2[C@H](O[C@@H]3O[C@H](CO)[C@@H](O[C@H]4O[C@@H](CN)[C@@H](O)[C@H](O)[C@H]4N)[C@H]3O)[C@@H](O)[C@H](N)C[C@@H]2N)O[C@@H]1CO`: the Kd in series [1] is 2 nM; in series [2] it was 26900 nM; in series [3], 5800 nM. For the same compound, the IC50 was 46.7 nM in [4], 51 µg/mL (≈ 79.5 µM) in [6] and 167 µg/mL (≈ 260 µM) in series [7]. In [5], this compound gave an MIC of 2 µg/mL (≈ 3.12 µM). The values for the Ratio IC50 in [8] and in series [10] were 5570 and 1730, respectively. In addition, the selectivity ratio in [9] was determined as 13400; in series [11] it was 2900. Moreover, the Ratio in series [12] was 2.5.
As for `NC[C@@H]1O[C@H](O[C@H]2[C@@H](O)[C@H](O[C@@H]3[C@@H](O)[C@H](N)C[C@H](N)[C@H]3O[C@H]3O[C@H](CO)[C@@H](O)[C@H](O)[C@H]3N)O[C@@H]2CO)[C@H](N)[C@@H](O)[C@@H]1O` [PAROMOMYCIN], the Kd in series [1] came out at 5 nM; in [2], 6500 nM; in series [3] it was 2800 nM. The compound further registered an MIC in series [5] of 4 µg/mL (≈ 6.5 µM). Also, the figures for the 50% inhibitory concentration (IC50) in series [6] and in series [7] were 6 µg/mL (≈ 9.75 µM) and 51 µg/mL (≈ 82.8 µM), respectively. Besides, the Ratio IC50 in [8] is 1700; in [10] it was 200. The values for the selectivity ratio in series [9] and in series [11] were 1300 and 560, respectively.
Regarding `NC[C@@H]1O[C@H](O[C@H]2[C@@H](O)[C@H](O[C@@H]3[C@@H](O)[C@H](N)C[C@H](N)[C@H]3O[C@H]3O[C@H](CN)[C@@H](O)[C@H](O)[C@H]3N)O[C@@H]2CO)[C@H](N)[C@@H](O)[C@@H]1O` [FRAMYCETIN], the Kd in series [1] stood at 1 nM; in series [2], 1100 nM; in [3] it was 100 nM; in series [14], 5 nM. The Ratio IC50 in series [8] is 200; in series [10], 20. Further, the selectivity ratio in [9] is 1100; in [11] it was 100. Also, the inhibition in series [13] amounted to 20%.
Consider `CCO[C@H]1[C@H](O)[C@@H](N)[C@@H](O[C@H]2[C@H](O[C@@H]3O[C@H](CO)[C@@H](O[C@H]4O[C@@H](CN)[C@@H](O)[C@H](O)[C@H]4N)[C@H]3O)[C@@H](O)[C@H](N)C[C@@H]2N)O[C@@H]1CO`, for which the equilibrium dissociation constant (Kd) in series [1] stood at 30 nM; in series [2], 12800 nM; in [3], 8600 nM. Also, the half-inhibitory concentration (IC50) in [4] was 124 nM; in series [6], 120 µg/mL (≈ 186 µM); in series [7], 97 µg/mL (≈ 151 µM). This compound also registered a minimum inhibitory concentration (MIC) in series [5] of 16 µg/mL (≈ 24.9 µM). For the same compound, the results for the Ratio IC50 in series [8] and in series [10] were 1210 and 1500, respectively. In addition, the results for the selectivity ratio in series [9] and in series [11] were 427 and 287, respectively.

What is called Kd is a measure of binding affinity in units of concentration. Low values mean tighter binding, high ones weaker binding. The term IC50 denotes the concentration at which inhibition is half-maximal. A word on the MIC: it is the lowest concentration found to suppress growth. What is called inhibition is the drop in the measured response relative to a control, in per cent.
